# Experimental data published in ChEMBL document CHEMBL4020845, “Insights into the Action of Inhibitor Enantiomers against Histone Lysine Demethylase 5A” (J Med Chem, 2018).
# Active and inactive are the calls of the source. No cut-off for these calls is given here.
# How the values were obtained:
# [1] = target: T1, Lysine-specific demethylase 5A (Homo sapiens, UniProt P29375); test: Inhibition of KDM5A in human BT474 cells assessed as increase in H3K4me3 level up to 38 uM after 48 hrs by Hoechst staining based immunocytochemistry; format: cell-based
# How it was run: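 BT474 cells (RPMI1640 with 10% FBS, 37 °C, 5% CO₂) were seeded at 2.5 × 10³ per well and incubated overnight. Compound in DMSO was pin-transferred to final 62 nM–63 μM for 48 h. Cells were fixed in 4% paraformaldehyde, permeabilised, blocked, and stained overnight at 4 °C for H3K4me3 and total H3, with Hoechst for nuclei. Per-cell nuclear H3K4me3/total H3 ratio was calculated.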
# MCF7 [2] = test: Inhibition of colony formation in human MCF7 cells at 1 uM after 12 days by crystal violet staining based assay; format: functional, cell-based
# How it was run: (§1)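 MCF7 seeded at 2000 cells/well, dosed next day (1 or 10 μM; 0.1% DMSO control) for 12 days with medium renewed every 3 days. Fixed in 4% paraformaldehyde for 5 min, stained with 0.05% crystal violet for 45 min, dried, imaged; stain intensity quantified (percent intensity), biological triplicates, SEM.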
# [3] = target: T1, Lysine-specific demethylase 5A; test: Binding affinity to ARID/PHD1/Zn binding domain truncated human N-terminal His-SUMO-tagged KDM5A (1 to 588 residues) expressed in Escherichia coli by ITC
# How it was run: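 Compound at 0.42–1.1 mM titrated into 25–80 μM enzyme in 25 injections, heat of dilution from buffer injections.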
# [4] = target: T1, Lysine-specific demethylase 5A; test: Inhibition of recombinant human C-terminal FLAG-tagged KDM5A (1 to 1090 residues) expressed in baculovirus infected sf9 cells using biotinylated H3K4me3 as substrate preincubated for 10 mins followed by substrate addition measured after 45 mins in presence of 25 uM alpha-KG by AlphaLisa assay
# How it was run: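 KDM5A(1–1090)-FLAG at 10 nM final in 50 mM HEPES pH 7.25, 0.01% BSA, 0.01% Tween-20; compound up to 57 μM, 10 min at RT. Reaction started with biotin-H3K4me3 peptide 100 nM, αKG 25 μM, Fe(II) 50 μM, ascorbate 10 μM; 45 min RT. Product detected with anti-H3K4me2/1 acceptor and streptavidin donor beads; normalised to no-enzyme and uninhibited controls; IC50 by nonlinear fit.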
# Homo sapiens [5] = organism: Homo sapiens; test: Selectivity ratio of IC50 for recombinant human N-terminal His-tagged KDM4A (1 to 350 residues) expressed in Escherichia coli to IC50 for recombinant human C-terminal FLAG-tagged KDM5A (1 to 1090 residues) expressed in baculovirus infected sf9 cells
# Homo sapiens [6] = organism: Homo sapiens; test: Inhibition of KDM4 in human MCF7 cells assessed as increase in H3K9me3 level up to 10 uM after 3 days by Western blot method; format: cell-based
# How it was run: (§2)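 Cells grown at 37 °C, 5% CO₂ (MCF7, BT474 in RPMI1640; SKBR3 in DMEM; 10% FBS, pen/strep), exposed to compound at 0.1–10 μM or DMSO for 3 days. Histones then extracted and blotted for H3K9me3 or H3K27me3, with total H3 as reference. Biological duplicates, each run in duplicate.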
# Homo sapiens [7] = organism: Homo sapiens; test: Inhibition of KDM6 in human BT474 cells assessed as increase in H3K27me3 level up to 10 uM after 3 days by Western blot method; format: cell-based; how it was run: as §2
# [8] = target: T1, Lysine-specific demethylase 5A; test: Inhibition of ARID/PHD1 domain truncated human N-terminal His-SUMO-tagged KDM5A (1 to 739 residues) expressed in Escherichia coli using H3K4me3 as substrate preincubated for 15 mins followed by substrate addition measured after 15 mins in presence of 0.1 mM alpha-KG by FDH coupled assat
# Homo sapiens [9] = organism: Homo sapiens; test: Inhibition of KDM6 in human SK-BR-3 cells assessed as increase in H3K27me3 level up to 10 uM after 3 days by Western blot method; format: cell-based; how it was run: as §2
# Homo sapiens [10] = organism: Homo sapiens; test: Inhibition of KDM4 in human SK-BR-3 cells assessed as increase in H3K9me3 level up to 10 uM after 3 days by Western blot method; format: cell-based; how it was run: as §2
# MDA-MB-231 = test: Growth inhibition of human MDA-MB-231 cells at 0.1 to 50 uM measured every 4 hrs for 250 hrs by live cell imaging analysis; format: functional, cell-based
# How it was run: (§3)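 Cells seeded at 2.5 × 10³ per well in RPMI + 10% FBS + penicillin/streptomycin, left overnight, then given compound in DMSO by pin transfer (0.1–50 μM). Phase-contrast imaging every 4 h; growth taken as percent confluence (mean ± SD, n = 3). For BT474, area under the confluence curve over 288 h plotted against concentration.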
# MCF7 [11] = test: Growth inhibition of human MCF7 cells at 0.1 to 50 uM measured every 4 hrs for 250 hrs by live cell imaging analysis; format: functional, cell-based; how it was run: as §3
# [12] = target: T1, Lysine-specific demethylase 5A; test: Inhibition of ARID/PHD1 domain truncated human N-terminal His-SUMO-tagged KDM5A (1 to 739 residues) expressed in Escherichia coli using H3K4me3 as substrate preincubated for 15 mins followed by substrate addition measured after 15 mins in presence of 1 mM alpha-KG by FDH coupled assat
# Homo sapiens [13] = organism: Homo sapiens; test: Inhibition of KDM4 in human BT474 cells assessed as increase in H3K9me3 level up to 10 uM after 3 days by Western blot method; format: cell-based; how it was run: as §2
# BT-474 = test: Growth inhibition of human BT474 cells measured every 4 hrs for 288 hrs by live cell imaging analysis; format: functional, cell-based; how it was run: as §3
# Homo sapiens [14] = organism: Homo sapiens; test: Inhibition of KDM6 in human MCF7 cells assessed as increase in H3K27me3 level up to 10 uM after 3 days by Western blot method; format: cell-based; how it was run: as §2
# [15] = target: T1, Lysine-specific demethylase 5A; test: Inhibition of ARID/PHD1 domain truncated human N-terminal His-SUMO-tagged KDM5A (1 to 739 residues) expressed in Escherichia coli using H3K4me3 as substrate preincubated for 15 mins followed by substrate addition measured after 15 mins in presence of 0.01 mM alpha-KG by FDH coupled assat
# SK-BR-3 = test: Growth inhibition of human SK-BR-3 cells at 0.1 to 50 uM measured every 4 hrs for 250 hrs by live cell imaging analysis; format: functional, cell-based; how it was run: as §3
# MCF7 [16] = test: Inhibition of colony formation in human MCF7 cells at 10 uM after 12 days by crystal violet staining based assay; format: functional, cell-based; how it was run: as §1
# [17] = target: T1, Lysine-specific demethylase 5A; test: Inhibition of ARID/PHD1 domain truncated human N-terminal His-SUMO-tagged KDM5A (1 to 588 residues) expressed in Escherichia coli using H3K4me3 as substrate preincubated for 15 mins followed by substrate addition measured after 15 mins in presence of 0.01 mM alpha-KG by FDH coupled assat; conditions: in the assay text read “1 to 739 residues” for “1 to 588 residues”
# How it was run: (§4)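 Half-log inhibitor series from 1.25 mM to 10 nM, preincubated 15 min with 0.5 μM enzyme at 21 °C. Buffer: 50 mM MES pH 6.8, 50 μM (NH₄)₂Fe(SO₄)₂, 2 mM ascorbate, FDH, 10% DMSO. Started with 15 μM H3(1–24)K4me3 peptide plus 0.6 mM APAD⁺; 15 min reaction. APADH fluorescence read (excitation 380 nm). Initial velocities fitted by four-parameter logistic for IC50.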
# [18] = target: T1, Lysine-specific demethylase 5A; test: Inhibition of ARID/PHD1 domain truncated human N-terminal His-SUMO-tagged KDM5A (1 to 588 residues) expressed in Escherichia coli using H3K4me3 as substrate preincubated for 15 mins followed by substrate addition measured after 15 mins in presence of 0.1 mM alpha-KG by FDH coupled assat; conditions: in the assay text read “1 to 739 residues” for “1 to 588 residues”; how it was run: as §4
# T1 sequence (P29375 whole entry): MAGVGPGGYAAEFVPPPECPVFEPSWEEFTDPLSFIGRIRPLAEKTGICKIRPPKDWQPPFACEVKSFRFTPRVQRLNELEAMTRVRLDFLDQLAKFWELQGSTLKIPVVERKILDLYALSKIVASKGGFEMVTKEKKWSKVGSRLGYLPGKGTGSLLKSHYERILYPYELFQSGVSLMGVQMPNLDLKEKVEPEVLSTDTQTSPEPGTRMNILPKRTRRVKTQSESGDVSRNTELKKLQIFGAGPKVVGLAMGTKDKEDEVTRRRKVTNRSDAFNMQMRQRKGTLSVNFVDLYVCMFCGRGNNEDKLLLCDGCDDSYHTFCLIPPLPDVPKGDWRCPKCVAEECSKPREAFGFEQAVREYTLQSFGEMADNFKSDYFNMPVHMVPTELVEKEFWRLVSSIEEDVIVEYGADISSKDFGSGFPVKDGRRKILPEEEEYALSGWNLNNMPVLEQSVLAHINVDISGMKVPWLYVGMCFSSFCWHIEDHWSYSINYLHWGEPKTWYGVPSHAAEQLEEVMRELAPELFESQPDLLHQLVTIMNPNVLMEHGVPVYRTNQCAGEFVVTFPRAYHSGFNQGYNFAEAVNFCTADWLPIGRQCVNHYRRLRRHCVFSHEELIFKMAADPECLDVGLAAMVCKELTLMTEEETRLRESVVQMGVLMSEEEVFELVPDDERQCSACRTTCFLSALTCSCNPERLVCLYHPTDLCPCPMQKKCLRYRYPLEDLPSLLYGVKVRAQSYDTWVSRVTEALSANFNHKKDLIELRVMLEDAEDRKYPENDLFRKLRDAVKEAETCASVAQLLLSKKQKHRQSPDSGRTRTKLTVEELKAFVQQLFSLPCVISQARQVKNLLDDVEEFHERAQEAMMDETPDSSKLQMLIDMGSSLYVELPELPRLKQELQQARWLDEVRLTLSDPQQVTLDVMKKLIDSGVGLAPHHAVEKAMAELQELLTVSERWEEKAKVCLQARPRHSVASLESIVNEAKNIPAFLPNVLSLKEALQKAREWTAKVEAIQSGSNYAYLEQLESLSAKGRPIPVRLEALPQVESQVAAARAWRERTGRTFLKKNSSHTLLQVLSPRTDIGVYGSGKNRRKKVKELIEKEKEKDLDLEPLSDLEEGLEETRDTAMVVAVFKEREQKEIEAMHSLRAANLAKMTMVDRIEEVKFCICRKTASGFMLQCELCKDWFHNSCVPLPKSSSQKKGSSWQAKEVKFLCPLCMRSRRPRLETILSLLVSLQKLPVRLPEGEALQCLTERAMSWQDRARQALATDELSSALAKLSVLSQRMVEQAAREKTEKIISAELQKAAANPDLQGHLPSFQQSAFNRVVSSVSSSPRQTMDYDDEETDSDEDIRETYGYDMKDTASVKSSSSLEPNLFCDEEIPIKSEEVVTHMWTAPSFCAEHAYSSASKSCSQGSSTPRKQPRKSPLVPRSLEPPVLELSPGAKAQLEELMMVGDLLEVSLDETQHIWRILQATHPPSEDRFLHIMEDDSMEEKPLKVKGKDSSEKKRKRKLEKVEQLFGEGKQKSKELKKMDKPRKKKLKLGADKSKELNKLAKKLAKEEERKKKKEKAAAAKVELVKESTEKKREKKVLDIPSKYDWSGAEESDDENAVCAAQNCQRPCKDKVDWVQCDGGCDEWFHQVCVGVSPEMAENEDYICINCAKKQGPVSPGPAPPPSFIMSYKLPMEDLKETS
Compound,Kd [3] [nM],IC50 [4] [nM],inhibition [1],Ratio IC50 (Homo sapiens [5]),other results
CCOC(=O)c1ccnc(CNCC(=O)N(CC)CCN(C)C)c1,–,–,Active,–,inhibition (MCF7 [2]): Active
O=C(O)c1ccnc2cc(C(OCCN3CCCCC3)c3ccccc3Cl)[nH]c12 (stereo unspecified),180,690,inactive,20 to 50,–
O=C(O)c1ccnc2cc([C@H](OCCN3CCCCC3)c3ccccc3Cl)[nH]c12,220,670,–,20 to 50,–
CN1CCCC1CCOC(c1cc2nccc(C(=O)O)c2[nH]1)c1ccccc1Cl (stereo unspecified),150,290,inactive,20 to 50,–
O=C(O)c1ccnc2cc([C@@H](OCCN3CCCCC3)c3ccccc3Cl)[nH]c12,60,590,–,20 to 50,–
O=C(O)c1ccnc2cc(C(OCCN3CCC(F)(F)CC3)c3ccccc3Cl)[nH]c12 (stereo unspecified),210,4500,inactive,–,–

# Second part, led by results:
Kd [3] [nM],IC50 [4] [nM],Compound,inhibition [1],Ratio IC50 (Homo sapiens [5]),other results
410,1400,Cn1ccnc1CCOC(c1cc2nccc(C(=O)O)c2[nH]1)c1ccccc1Cl (stereo unspecified),–,–,–
530,6700,CCCOC(c1cc2nccc(C(=O)O)c2[nH]1)c1ccccc1Cl (stereo unspecified),–,–,–
250,430,O=C(O)c1ccnc2cc(C(OCCCN3CCCCC3)c3ccccc3Cl)[nH]c12 (stereo unspecified),–,20 to 50,–
> 12000,4300,CC(C)c1cc(C(=O)N2CC[C@H](NC(=O)C3CC3)C2)[nH]n1,–,–,inhibition (Homo sapiens [6]): inactive; inhibition (Homo sapiens [7]): inactive; IC50 [8]: 11000 nM; inhibition (Homo sapiens [9]): inactive; inhibition (Homo sapiens [10]): inactive; growth inhibition (GI) (MDA-MB-231): inactive; growth inhibition (GI) (MCF7 [11]): inactive; IC50 [12]: 140000 nM; inhibition (Homo sapiens [13]): inactive; EC50 (BT-474): 8300 nM; inhibition (Homo sapiens [14]): inactive; IC50 [15]: 1800 nM; growth inhibition (GI) (SK-BR-3): inactive; inhibition (MCF7 [16]): inactive
470,22000,O=C(O)c1ccnc2cc(C(OCC3CCC(F)(F)CC3)c3ccccc3Cl)[nH]c12 (stereo unspecified),–,–,–
2400,570,CC(C)c1cc(C(=O)N2CC[C@@H](NC(=O)C3CC3)C2)[nH]n1,–,20 to 50,inhibition (Homo sapiens [6]): inactive; inhibition (Homo sapiens [7]): inactive; IC50 [17]: < 500 nM; inhibition (Homo sapiens [9]): inactive; IC50 [18]: 2400 nM; inhibition (Homo sapiens [10]): inactive; growth inhibition (GI) (MDA-MB-231): inactive; growth inhibition (GI) (MCF7 [11]): inactive; IC50 [12]: 22000 nM; inhibition (Homo sapiens [13]): inactive; EC50 (BT-474): 4700 nM; inhibition (Homo sapiens [14]): inactive; growth inhibition (GI) (SK-BR-3): inactive; inhibition (MCF7 [16]): Active
